# Compound activity as filed in PubChem BioAssay.
# NSD2 inh = NSD2 histone methyltransferase inhibitors, primary screen, biochemical, AlphaScreen, single concentration, set 2. Histone-lysine N-methyltransferase NSD2 (Homo sapiens), O96028. NSD2 peptide methylation, 120 min. inhibition, % at 12.5 µM. 310,000 compounds, 0.54% hits; in the data active means inhibition above about 50%
# Target sequence (O96028 whole entry, looked up): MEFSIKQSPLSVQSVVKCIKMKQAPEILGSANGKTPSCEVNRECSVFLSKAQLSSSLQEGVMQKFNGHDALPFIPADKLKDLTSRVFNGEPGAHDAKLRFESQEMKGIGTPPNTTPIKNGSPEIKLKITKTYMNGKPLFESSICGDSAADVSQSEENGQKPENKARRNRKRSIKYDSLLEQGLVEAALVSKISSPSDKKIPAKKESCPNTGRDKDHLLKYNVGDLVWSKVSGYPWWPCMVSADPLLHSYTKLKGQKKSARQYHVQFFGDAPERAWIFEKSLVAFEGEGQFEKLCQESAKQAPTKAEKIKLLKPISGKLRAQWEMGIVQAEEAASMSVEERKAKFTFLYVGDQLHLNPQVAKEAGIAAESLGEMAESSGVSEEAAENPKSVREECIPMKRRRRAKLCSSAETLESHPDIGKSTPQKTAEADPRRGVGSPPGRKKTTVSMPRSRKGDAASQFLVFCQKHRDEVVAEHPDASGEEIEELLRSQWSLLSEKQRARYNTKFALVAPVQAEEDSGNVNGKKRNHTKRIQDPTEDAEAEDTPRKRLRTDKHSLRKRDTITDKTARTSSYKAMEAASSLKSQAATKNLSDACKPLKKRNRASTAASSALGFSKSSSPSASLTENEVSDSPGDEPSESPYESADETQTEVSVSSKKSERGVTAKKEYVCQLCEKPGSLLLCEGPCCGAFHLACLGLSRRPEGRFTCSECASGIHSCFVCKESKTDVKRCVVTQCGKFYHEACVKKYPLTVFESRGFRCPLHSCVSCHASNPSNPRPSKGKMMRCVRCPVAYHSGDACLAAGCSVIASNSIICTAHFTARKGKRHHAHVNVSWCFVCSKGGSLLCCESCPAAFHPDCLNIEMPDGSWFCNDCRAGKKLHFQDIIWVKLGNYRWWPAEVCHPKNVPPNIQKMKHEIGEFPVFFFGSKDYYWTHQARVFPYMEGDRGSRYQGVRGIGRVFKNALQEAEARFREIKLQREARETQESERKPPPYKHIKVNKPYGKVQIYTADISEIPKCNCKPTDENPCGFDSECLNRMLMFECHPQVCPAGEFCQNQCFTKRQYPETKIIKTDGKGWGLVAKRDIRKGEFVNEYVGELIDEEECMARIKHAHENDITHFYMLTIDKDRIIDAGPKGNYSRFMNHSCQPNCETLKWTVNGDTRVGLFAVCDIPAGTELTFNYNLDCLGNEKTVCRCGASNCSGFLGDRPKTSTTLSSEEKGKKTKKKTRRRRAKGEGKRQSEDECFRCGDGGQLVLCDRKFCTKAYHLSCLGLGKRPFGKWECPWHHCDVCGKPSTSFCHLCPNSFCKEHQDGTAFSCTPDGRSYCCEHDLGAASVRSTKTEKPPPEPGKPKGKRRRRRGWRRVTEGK
# LEDGF integ inh = blockers of LEDGF/p75-dependent integrase strand transfer – biochemical, TR-FRET, high throughput, primary screen; HIV-1 integrase (with human LEDGF/p75); TR-FRET IN-LEDGF/p75 DNA integration, Eu/Cy5; inhibition, % at 3.7 µM; 370,000 compounds, 0.64% hits; AID 743269, 2014;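 active means inhibition above the screen-wide mean plus 3 SD, cut at about 13% in these data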;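 further: signal is the Cy5 over europium emission ratio at 671 and 618 nm; 0% = plate median of compound wells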
# TDP2 absorb = human TDP2 enzyme inhibitors, primary screen, biochemical, epi absorbance, recombinant enzyme | Tyrosyl-DNA phosphodiesterase 2 (Homo sapiens), O95551 | T5PNP hydrolysis, p-nitrophenol absorbance 415 nm | inhibition, % at 12.8 µM | 370,000 compounds, 0.34% hits | AID 720702, 2013;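 active means inhibition above the mean of all tested compounds plus 3 SD, set per campaign, cut at about 25% in these data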;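 further: 0% = DMSO with enzyme and 100% = buffer with substrate but no TDP2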
#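 Assay system: recombinant human TDP2 / Reagent: T5PNP substrate at 5 mM, a TopII-DNA adduct mimic / Measured by: epi absorbance from released p-nitrophenol / Evaluation: % inhibition relative to enzyme-containing and enzyme-free wells / Control set: enzyme-free and DMSO wells / Replicates: each compound tested once, singlicate / Schedule: enzyme reaction with compound for 2 h at 37 °C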
# UHRF1 MBD2 ctr = UHRF1 methylated DNA binding inhibitors, primary screen, counter-screen for MBD2 inhibitor project, biochemical, TR-FRET, human UHRF1, single concentration. E3 ubiquitin-protein ligase UHRF1 (Homo sapiens), Q96T88. UHRF1 binding to methylated oligo. inhibition, % at 4.4 µM. 370,000 compounds, 0.75% hits. AID 687016, 2013; in the data active means inhibition above about 21%;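 further: UHRF1 SRA domain binding a hemimethylated CpG hairpin DNA probe; 0% = median of test compound wells and 100% = reference inhibitor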
# CASP6 VEID inh = human caspase-6 inhibitors, primary screen, biochemical, VEID-R110 fluorescence, single point, set 2. P55212. purified caspase-6, Z-VEID-R110 cleavage fluorescence. inhibition, % at 12.5 µM. 350,000 compounds, 0.53% hits. AID 686996, 2013;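 active means mean inhibition across replicates at least about 35%, with every replicate also reaching that limit, limit read from the data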;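 further: 0% = median of neutral control wells and 100% = no fluorescence left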
# MBD2 DNA inh = inhibitors of MBD2 binding to methylated DNA, primary screen, biochemical, TR-FRET, DNA-binding domain, human; MBD2 binding to methylated oligonucleotide; inhibition, % at 4.4 µM; 370,000 compounds, 0.31% hits; Methyl-CpG-binding domain protein 2 (Homo sapiens), Q9UBB5; in the data active means inhibition above about 13%
# UHRF1 ctr MBD2 = UHRF1 methylated DNA binding inhibitors, counter-screen for MBD2 inhibitor project, biochemical, TR-FRET, human UHRF1 | shares compounds with MBD2 DNA inh | UHRF1 binding to methylated oligonucleotide | inhibition, % at 4.4 µM | 1,000 compounds, 25% hits | AID 720530, 2013; in the data active means inhibition above about 21%;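 further: UHRF1 SRA domain binding a labeled hemimethylated CpG hairpin DNA; 0% = vehicle only and 100% = reference inhibitor with vehicle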
# MBD2 confirm = inhibitors of MBD2 binding to methylated DNA, confirmation, biochemical, TR-FRET, DNA-binding domain, human; inhibition, % at 4.4 µM; TR-FRET MBD2-DBD binding to methylated oligonucleotide; shares compounds with MBD2 DNA inh; 1,000 compounds, 26% hits
# TDP2 inh conf = human TDP2 enzyme inhibitors, retest, confirmation, biochemical, epi absorbance, recombinant enzyme | inhibition, % at 12.8 µM | AID 743263, 2014 | 1,100 compounds, 22% hits | shares compounds with TDP2 absorb | absorbance read-out; in the data active means inhibition above about 25%;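 further: 0% = vehicle with enzyme and 100% = no enzyme buffer only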
# IN multimer act = HIV-1 IN multimer formation enhancers, counter-screen for LEDGF/p75 integration inhibitor project, biochemical, TR-FRET. TR-FRET HIV-1 integrase multimerization. 2,000 compounds, 17% hits. shares compounds with LEDGF integ inh. AID 1053131, 2014. activation, % at 7.7 µM; in the data active means activation above about 8.9%
# TRFRET interf = TR-FRET optical interference artefacts, confirmation, artefact control for LEDGF/p75-dependent integration inhibitor project, biochemical, HIV-1 IN multimerization. inhibition, % at 7.7 µM. TR-FRET optical interference counterscreen. 2,000 tested, under 10 active. shares compounds with LEDGF integ inh. AID 1053135, 2014;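 active means inhibition above the mean over all tested compounds plus 3 SD, which no compound reached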;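 further: 0% = integrase with antibodies and DMSO and 100% = antibodies without integrase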
# IN-LEDGF confirm = inhibitors of HIV-1 IN-LEDGF/p75 DNA integration, confirmation, biochemical, TR-FRET. inhibition, % at 3.7 µM. shares compounds with LEDGF integ inh. 2,000 compounds, 36% hits. TR-FRET LEDGF/p75-dependent HIV-1 integration
# * = called active by the depositor; nt = no result shown. Compounds with a hit are over-represented: about 1.9% of the library has one in this group of screens. Unless noted, no stated cut-off is given here; in the data, active means inhibition above about 14%; inactive means the rest.
SMILES,NSD2 inh,LEDGF integ inh,TDP2 absorb,UHRF1 MBD2 ctr,CASP6 VEID inh,MBD2 DNA inh,UHRF1 ctr MBD2,MBD2 confirm,IN multimer act,TRFRET interf,IN-LEDGF confirm,others
COC(=O)c1ccc(/C=C/C(=O)OCC(=O)Nc2ncc(Cl)cc2Cl)cc1,-1,1,5,0,0,-5,nt,nt,nt,nt,nt,
COC(=O)c1ccc(C)c(NC(=O)CSc2sc3c(O)cc(=O)[nH]c3c2C#N)c1,28,14*,-4,51*,54*,14*,22*,9,20*,-98,36*,
CCCOc1ccc(/C=c2\sc3nc(-c4ccco4)nn3c2=O)cc1OCC,2,13*,3,31*,nt,31*,10,3,-2,9,8,
COc1ccccc1Cc1c(-c2ccc(OC)c(OC)c2)nc2cc(C)c(Br)c(C)n12,nt,18*,33*,26*,-3,19*,-1,3,0,1,-7,TDP2 inh conf=2
Cc1c(N)cc(N)cc1C(=O)O,nt,74*,31*,73*,4,26*,1,-2,6,-30,1,TDP2 inh conf=6
C=C(C)C(=O)Nc1cccc(C2=NOC3(C2)C[C@@H](C(N)=O)N(C(=O)C(=C)C)C3)c1 (some centres not stated),nt,16*,7,74*,38*,35*,73*,42*,17*,-88,30*,
C[C@@H]1CN([C@H](C)CO)C(=O)Cc2cc(NS(C)(=O)=O)ccc2O[C@@H]1CN(C)C(=O)Nc1cccc2ccccc12,nt,nt,nt,nt,3,nt,nt,nt,nt,nt,nt,
Cc1ccc(-c2nc3c(c(=O)[nH]c(=O)n3Cc3ccccc3)n2C)o1,1,23*,8,30*,21,16*,16,9,9,-44,34*,
Cc1ccc(S(=O)(=O)N2CCOCC2)c2nsnc12,9,-1,-1,1,nt,0,nt,nt,nt,nt,nt,
CCOC(=O)C(C)N1C(=O)S/C(=C\c2ccc(-c3ccccc3C(=O)O)o2)C1=O (configuration not stated),49,18*,-6,55*,60*,31*,49*,16*,6,-20,18*,
Cc1cc(/C=C2\C(=N)N3N=C(c4ccco4)SC3=NC2=O)c(C)n1Cc1ccccc1,12,1,-9,0,-1,1,nt,nt,nt,nt,nt,
C[C@@H]1CN([C@@H](C)CO)C(=O)c2cc(NS(=O)(=O)c3ccc(Cl)cc3)ccc2O[C@H]1CN(C)S(=O)(=O)c1ccc(F)cc1,nt,nt,nt,nt,-7,nt,nt,nt,nt,nt,nt,
O=C(N/C=C/c1ccco1)OCc1ccccc1,0,36*,-4,24*,3,15*,26*,27*,31*,-156,36*,
Cc1nn(C(C)C(=O)Nc2sc3c(c2C#N)CCCC3)c(C)c1[N+](=O)[O-] (configuration not stated),1,2,-9,0,nt,-3,nt,nt,nt,nt,nt,
C=CCOC(=O)c1cc(-c2ccc(/C=C3\C(=O)NC(=O)C(C#N)=C3C)o2)ccc1Cl,42,10,-4,0,nt,-2,nt,nt,nt,nt,nt,
O=C(/C=C/c1ccco1)c1cccnc1,28,67*,-2,84*,65*,31*,44*,20*,3,-15,51*,
C[C@@H]1CN([C@H](C)CO)C(=O)c2cc(NC(=O)C3CC3)ccc2O[C@@H]1CN(C)S(C)(=O)=O,nt,nt,nt,nt,0,nt,nt,nt,nt,nt,nt,
COCC#Cc1ccc2c(c1)O[C@@H](CN(C)S(=O)(=O)c1ccc(F)cc1)[C@@H](C)CN([C@H](C)CO)S2(=O)=O,nt,nt,nt,nt,-3,nt,nt,nt,nt,nt,nt,
Nc1c(C(=O)NCC2CCCO2)sc2nc3c(c(-c4ccco4)c12)CC/C3=C\c1ccco1 (configuration not stated),12,65*,-1,42*,42*,21*,92*,106*,54*,-193,85*,
COCCNC(=O)C[C@@H]1C[C@H]2c3cc(NC(=O)NC4CCCC4)ccc3O[C@H]2[C@@H](CO)O1,nt,nt,nt,nt,2,nt,nt,nt,nt,nt,nt,
Nc1ccc2nc(-c3cccc(-c4nc5ccc(N)cc5[nH]4)c3)[nH]c2c1,4,16*,-5,26*,0,14*,4,4,60*,-213,-11,
COc1ccc2nc(-c3ccco3)c(-c3ccco3)nc2c1,-6,65*,15,78*,47*,20*,25*,10,5,-28,50*,
CO[C@H]1CN(C)C(=O)c2cc(NS(=O)(=O)c3cccc(F)c3)ccc2OC[C@H](C)N(C(=O)Cc2cccnc2)C[C@@H]1C,nt,nt,nt,nt,-1,nt,nt,nt,nt,nt,nt,
CC(/C=N/Nc1nc(C)cc(=O)[nH]1)=C\c1ccccc1,0,-1,-11,0,2,-4,nt,nt,nt,nt,nt,
O=C(COC(=O)c1n[nH]c2ccccc12)Nc1ccccc1F,-2,1,-1,0,2,-6,nt,nt,nt,nt,nt,
C[C@H]1CCCCO[C@H](CN(C)Cc2ccncc2)[C@@H](C)CN([C@@H](C)CO)C(=O)c2cc(NC(=O)C3CCCCC3)ccc2O1,nt,nt,nt,nt,0,nt,nt,nt,nt,nt,nt,
